Data as given in ChEMBL document CHEMBL3286189, “Discovery and SAR studies of a novel class of cytotoxic 1,4-disubstituted piperidines via Ugi reaction” (Eur J Med Chem, 2014).
pIC50: −log10 of the molar value.

tested on: HeLa; assay: Cytostatic activity against human HeLa cells assessed as inhibition of cell proliferation after 72 hrs by coulter counting analysis; type: functional, cell-based; conditions: Homo sapiens, HeLa, 72 h
Outline: (§1)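 Anti-proliferative screen in murine leukemia L1210, human T-lymphocyte CEM and human cervix carcinoma HeLa cultures. The value reported is the IC50, the concentration that inhibits cell proliferation by 50%.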

pIC50	SMILES
5.23	CC(C)(C)OC(=O)N[C@@H](Cc1c[nH]c2ccccc12)C(=O)N(Cc1ccccc1)C1(C(=O)NCc2ccccc2)CCN(Cc2ccccc2)CC1
4.08	CNC(=O)C[C@H](NC(=O)OC(C)(C)C)C(=O)N(Cc1ccccc1)C1(C(=O)NCc2ccccc2)CCN(Cc2ccccc2)CC1
4.68	COC(=O)C[C@H](NC(=O)OC(C)(C)C)C(=O)N(Cc1ccccc1)C1(C(=O)NC(C)(C)C)CCN(Cc2ccccc2)CC1
4.80	CCC(C)N(C(=O)[C@H](CC(=O)OC)NC(=O)OC(C)(C)C)C1(C(=O)NCc2ccccc2)CCN(Cc2ccccc2)CC1 (stereo partly drawn)
4.85	COC(=O)C[C@H](NC(=O)OCC1c2ccccc2-c2ccccc21)C(=O)N(Cc1ccccc1)C1(C(=O)NCc2ccccc2)CCN(Cc2ccccc2)CC1
5.00	CC[C@H](C)[C@H](NC(=O)OC(C)(C)C)C(=O)N(Cc1ccccc1)C1(C(=O)NCc2ccccc2)CCN(Cc2ccccc2)CC1
4.44	CCCCNC(=O)C1(N(Cc2ccccc2)C(=O)[C@H](CC(=O)OC)NC(=O)OC(C)(C)C)CCN(Cc2ccccc2)CC1
4.62	COC(=O)C[C@H](NC(=O)OC(C)(C)C)C(=O)N(Cc1ccccc1)C1(C(=O)NCc2ccccc2)CCN(C(=O)OC(C)(C)C)CC1
4.70	COC(=O)C[C@H](NC(=O)OC(C)(C)C)C(=O)N(Cc1ccccc1)C1(C(=O)NCc2ccccc2)CCN(Cc2ccccc2)CC1
4.70	CC(C)(C)NC(=O)C1(N(C(=O)[C@H](Cc2ccccc2)NC(=O)OC(C)(C)C)C2CC2)CCN(C(=O)OC(C)(C)C)CC1
3.86	CC(C)(C)OC(=O)N1CCC[C@H]1C(=O)N(Cc1ccccc1)C1(C(=O)NCc2ccccc2)CCN(Cc2ccccc2)CC1
4.72	COC(=O)C[C@H](NC(=O)OC(C)(C)C)C(=O)N(Cc1ccc(F)cc1)C1(C(=O)NCc2ccccc2)CCN(Cc2ccccc2)CC1
3.97	C=CCOC(=O)N1CCC(C(=O)NCc2ccccc2)(N(Cc2ccccc2)C(=O)[C@H](CC(=O)OC)NC(=O)OC(C)(C)C)CC1
4.68	COC(=O)C[C@H](NC(=O)OC(C)(C)C)C(=O)N(CCNc1ccccc1)C1(C(=O)NCc2ccccc2)CCN(Cc2ccccc2)CC1
4.52	CC[C@H](C)[C@H](NC(=O)OCc1ccccc1)C(=O)N(C1CC1)C1(C(=O)NCc2ccccc2)CCN(Cc2ccccc2)CC1
4.74	COC(=O)C[C@H](NC(=O)OC(C)(C)C)C(=O)N(Cc1ccccc1)C1(C(=O)NCc2ccccc2)CCN(Cc2ccccc2)C1 (single isomer, unassigned; diastereomer 2)
4.60	CC(C)(C)OC(=O)N[C@@H](CC(N)=O)C(=O)N(Cc1ccccc1)C1(C(=O)NCc2ccccc2)CCN(Cc2ccccc2)CC1
4.66	COC(=O)C[C@H](NC(=O)OC(C)(C)C)C(=O)N(Cc1cc(OC)c(OC)c(OC)c1)C1(C(=O)NCc2ccccc2)CCN(Cc2ccccc2)CC1
4.64	CC(C)(C)OC(=O)N[C@@H](Cc1ccc(O)cc1)C(=O)N(Cc1ccccc1)C1(C(=O)NCc2ccccc2)CCN(Cc2ccccc2)CC1
3.92	CCC(C)N(C(=O)[C@@H](NC(=O)OCc1ccccc1)[C@@H](C)CC)C1(C(=O)NCc2ccccc2)CCN(Cc2ccccc2)CC1 (stereo partly drawn)
5.15	C=CCOC(=O)N1CCC(C(=O)NCc2ccccc2)(N(Cc2ccccc2)C(=O)[C@H](Cc2ccccc2)NC(=O)OC(C)(C)C)CC1

SMILES	pIC50
O=C(N[C@@H](Cc1ccccc1)C(=O)N(Cc1ccccc1)C1(C(=O)NCc2ccccc2)CCN(Cc2ccccc2)CC1)Oc1ccccc1	4.77

same assay, conditions: hela

pIC50	SMILES
4.80	COC(=O)C[C@H](NC(=O)OC(C)(C)C)C(=O)N(Cc1ccccc1)C1(C(=O)NCc2ccccc2)CCN(Cc2ccccc2)C1 (single isomer, unassigned; diastereomer-1)

tested on: L1210; assay: Cytostatic activity against mouse L1210 cells assessed as inhibition of cell proliferation after 48 hrs by coulter counting analysis; type: functional, cell-based; conditions: Mus musculus, L1210, 48 h; outline: as §1

pIC50	SMILES
5.21	COC(=O)C[C@H](NC(=O)OC(C)(C)C)C(=O)N(Cc1ccccc1)C1(C(=O)NCc2ccccc2)CCN(Cc2ccccc2)C1 (single isomer, unassigned; diastereomer-1)
5.34	CC(C)(C)OC(=O)N[C@@H](Cc1c[nH]c2ccccc12)C(=O)N(Cc1ccccc1)C1(C(=O)NCc2ccccc2)CCN(Cc2ccccc2)CC1
4.03	CNC(=O)C[C@H](NC(=O)OC(C)(C)C)C(=O)N(Cc1ccccc1)C1(C(=O)NCc2ccccc2)CCN(Cc2ccccc2)CC1
4.64	COC(=O)C[C@H](NC(=O)OC(C)(C)C)C(=O)N(Cc1ccccc1)C1(C(=O)NC(C)(C)C)CCN(Cc2ccccc2)CC1
4.70	CCC(C)N(C(=O)[C@H](CC(=O)OC)NC(=O)OC(C)(C)C)C1(C(=O)NCc2ccccc2)CCN(Cc2ccccc2)CC1 (stereo partly drawn)
5.27	COC(=O)C[C@H](NC(=O)OCC1c2ccccc2-c2ccccc21)C(=O)N(Cc1ccccc1)C1(C(=O)NCc2ccccc2)CCN(Cc2ccccc2)CC1
5.36	CC[C@H](C)[C@H](NC(=O)OC(C)(C)C)C(=O)N(Cc1ccccc1)C1(C(=O)NCc2ccccc2)CCN(Cc2ccccc2)CC1
4.62	CCCCNC(=O)C1(N(Cc2ccccc2)C(=O)[C@H](CC(=O)OC)NC(=O)OC(C)(C)C)CCN(Cc2ccccc2)CC1
4.68	COC(=O)C[C@H](NC(=O)OC(C)(C)C)C(=O)N(Cc1ccccc1)C1(C(=O)NCc2ccccc2)CCN(C(=O)OC(C)(C)C)CC1
4.74	COC(=O)C[C@H](NC(=O)OC(C)(C)C)C(=O)N(Cc1ccccc1)C1(C(=O)NCc2ccccc2)CCN(Cc2ccccc2)CC1
4.85	CC(C)(C)NC(=O)C1(N(C(=O)[C@H](Cc2ccccc2)NC(=O)OC(C)(C)C)C2CC2)CCN(C(=O)OC(C)(C)C)CC1
4.21	CC(C)(C)OC(=O)N1CCC[C@H]1C(=O)N(Cc1ccccc1)C1(C(=O)NCc2ccccc2)CCN(Cc2ccccc2)CC1
4.66	COC(=O)C[C@H](NC(=O)OC(C)(C)C)C(=O)N(Cc1ccc(F)cc1)C1(C(=O)NCc2ccccc2)CCN(Cc2ccccc2)CC1
4.62	C=CCOC(=O)N1CCC(C(=O)NCc2ccccc2)(N(Cc2ccccc2)C(=O)[C@H](CC(=O)OC)NC(=O)OC(C)(C)C)CC1
4.68	COC(=O)C[C@H](NC(=O)OC(C)(C)C)C(=O)N(CCNc1ccccc1)C1(C(=O)NCc2ccccc2)CCN(Cc2ccccc2)CC1
4.96	CC[C@H](C)[C@H](NC(=O)OCc1ccccc1)C(=O)N(C1CC1)C1(C(=O)NCc2ccccc2)CCN(Cc2ccccc2)CC1
4.57	CC(C)(C)OC(=O)N[C@@H](CC(N)=O)C(=O)N(Cc1ccccc1)C1(C(=O)NCc2ccccc2)CCN(Cc2ccccc2)CC1
4.51	COC(=O)C[C@H](NC(=O)OC(C)(C)C)C(=O)N(Cc1cc(OC)c(OC)c(OC)c1)C1(C(=O)NCc2ccccc2)CCN(Cc2ccccc2)CC1
5.30	CC(C)(C)OC(=O)N[C@@H](Cc1ccc(O)cc1)C(=O)N(Cc1ccccc1)C1(C(=O)NCc2ccccc2)CCN(Cc2ccccc2)CC1
4.08	CCC(C)N(C(=O)[C@@H](NC(=O)OCc1ccccc1)[C@@H](C)CC)C1(C(=O)NCc2ccccc2)CCN(Cc2ccccc2)CC1 (stereo partly drawn)
5.38	C=CCOC(=O)N1CCC(C(=O)NCc2ccccc2)(N(Cc2ccccc2)C(=O)[C@H](Cc2ccccc2)NC(=O)OC(C)(C)C)CC1

SMILES	pIC50
O=C(N[C@@H](Cc1ccccc1)C(=O)N(Cc1ccccc1)C1(C(=O)NCc2ccccc2)CCN(Cc2ccccc2)CC1)Oc1ccccc1	5.46

same assay, conditions: l1210

pIC50	SMILES
5.05	COC(=O)C[C@H](NC(=O)OC(C)(C)C)C(=O)N(Cc1ccccc1)C1(C(=O)NCc2ccccc2)CCN(Cc2ccccc2)C1 (single isomer, unassigned; diastereomer 2)

tested on: CCRF-CEM; assay: Cytostatic activity against human CEM cells assessed as inhibition of cell proliferation after 72 hrs by coulter counting analysis; type: functional, cell-based; conditions: Homo sapiens, CCRF-CEM, 72 h; outline: as §1

pIC50	SMILES
4.72	COC(=O)C[C@H](NC(=O)OC(C)(C)C)C(=O)N(Cc1ccccc1)C1(C(=O)NCc2ccccc2)CCN(Cc2ccccc2)C1 (single isomer, unassigned; diastereomer-1)
5.23	CC(C)(C)OC(=O)N[C@@H](Cc1c[nH]c2ccccc12)C(=O)N(Cc1ccccc1)C1(C(=O)NCc2ccccc2)CCN(Cc2ccccc2)CC1
4.20	CNC(=O)C[C@H](NC(=O)OC(C)(C)C)C(=O)N(Cc1ccccc1)C1(C(=O)NCc2ccccc2)CCN(Cc2ccccc2)CC1
4.62	COC(=O)C[C@H](NC(=O)OC(C)(C)C)C(=O)N(Cc1ccccc1)C1(C(=O)NC(C)(C)C)CCN(Cc2ccccc2)CC1
4.72	CCC(C)N(C(=O)[C@H](CC(=O)OC)NC(=O)OC(C)(C)C)C1(C(=O)NCc2ccccc2)CCN(Cc2ccccc2)CC1 (stereo partly drawn)
5.28	COC(=O)C[C@H](NC(=O)OCC1c2ccccc2-c2ccccc21)C(=O)N(Cc1ccccc1)C1(C(=O)NCc2ccccc2)CCN(Cc2ccccc2)CC1
5.15	CC[C@H](C)[C@H](NC(=O)OC(C)(C)C)C(=O)N(Cc1ccccc1)C1(C(=O)NCc2ccccc2)CCN(Cc2ccccc2)CC1
4.55	CCCCNC(=O)C1(N(Cc2ccccc2)C(=O)[C@H](CC(=O)OC)NC(=O)OC(C)(C)C)CCN(Cc2ccccc2)CC1
4.68	COC(=O)C[C@H](NC(=O)OC(C)(C)C)C(=O)N(Cc1ccccc1)C1(C(=O)NCc2ccccc2)CCN(C(=O)OC(C)(C)C)CC1
4.72	COC(=O)C[C@H](NC(=O)OC(C)(C)C)C(=O)N(Cc1ccccc1)C1(C(=O)NCc2ccccc2)CCN(Cc2ccccc2)CC1
4.72	CC(C)(C)NC(=O)C1(N(C(=O)[C@H](Cc2ccccc2)NC(=O)OC(C)(C)C)C2CC2)CCN(C(=O)OC(C)(C)C)CC1
< 4.30	CC(C)(C)OC(=O)N1CCC[C@H]1C(=O)N(Cc1ccccc1)C1(C(=O)NCc2ccccc2)CCN(Cc2ccccc2)CC1
4.80	COC(=O)C[C@H](NC(=O)OC(C)(C)C)C(=O)N(Cc1ccc(F)cc1)C1(C(=O)NCc2ccccc2)CCN(Cc2ccccc2)CC1
4.19	C=CCOC(=O)N1CCC(C(=O)NCc2ccccc2)(N(Cc2ccccc2)C(=O)[C@H](CC(=O)OC)NC(=O)OC(C)(C)C)CC1
4.85	COC(=O)C[C@H](NC(=O)OC(C)(C)C)C(=O)N(CCNc1ccccc1)C1(C(=O)NCc2ccccc2)CCN(Cc2ccccc2)CC1
4.80	CC[C@H](C)[C@H](NC(=O)OCc1ccccc1)C(=O)N(C1CC1)C1(C(=O)NCc2ccccc2)CCN(Cc2ccccc2)CC1
4.59	CC(C)(C)OC(=O)N[C@@H](CC(N)=O)C(=O)N(Cc1ccccc1)C1(C(=O)NCc2ccccc2)CCN(Cc2ccccc2)CC1
4.64	COC(=O)C[C@H](NC(=O)OC(C)(C)C)C(=O)N(Cc1cc(OC)c(OC)c(OC)c1)C1(C(=O)NCc2ccccc2)CCN(Cc2ccccc2)CC1
5.28	CC(C)(C)OC(=O)N[C@@H](Cc1ccc(O)cc1)C(=O)N(Cc1ccccc1)C1(C(=O)NCc2ccccc2)CCN(Cc2ccccc2)CC1
3.95	CCC(C)N(C(=O)[C@@H](NC(=O)OCc1ccccc1)[C@@H](C)CC)C1(C(=O)NCc2ccccc2)CCN(Cc2ccccc2)CC1 (stereo partly drawn)
5.33	C=CCOC(=O)N1CCC(C(=O)NCc2ccccc2)(N(Cc2ccccc2)C(=O)[C@H](Cc2ccccc2)NC(=O)OC(C)(C)C)CC1

SMILES	pIC50
O=C(N[C@@H](Cc1ccccc1)C(=O)N(Cc1ccccc1)C1(C(=O)NCc2ccccc2)CCN(Cc2ccccc2)CC1)Oc1ccccc1	5.05

same assay, conditions: ccrf-cem

pIC50	SMILES
4.66	COC(=O)C[C@H](NC(=O)OC(C)(C)C)C(=O)N(Cc1ccccc1)C1(C(=O)NCc2ccccc2)CCN(Cc2ccccc2)C1 (single isomer, unassigned; diastereomer 2)

tested on: CAKI-1; assay: Cytostatic activity against human Caki1 cells assessed as inhibition of cell proliferation after 96 hrs by coulter counting analysis; type: functional, cell-based; conditions: CAKI-1, 96 h
Outline: (§2)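 Anti-proliferative testing extended to human kidney Caki-1 and human liver Huh-7 tumour cells. The value reported is the IC50, the concentration that inhibits tumour cell growth by 50%.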

SMILES	pIC50
CC(C)(C)OC(=O)N[C@@H](Cc1c[nH]c2ccccc12)C(=O)N(Cc1ccccc1)C1(C(=O)NCc2ccccc2)CCN(Cc2ccccc2)CC1	4.85
C=CCOC(=O)N1CCC(C(=O)NCc2ccccc2)(N(Cc2ccccc2)C(=O)[C@H](Cc2ccccc2)NC(=O)OC(C)(C)C)CC1	4.92

tested on: Huh-7; assay: Cytostatic activity against human HuH7 cells assessed as inhibition of cell proliferation after 96 hrs by coulter counting analysis; type: functional, cell-based; conditions: Huh-7, 96 h; outline: as §2

pIC50	SMILES
5.18	CC(C)(C)OC(=O)N[C@@H](Cc1c[nH]c2ccccc12)C(=O)N(Cc1ccccc1)C1(C(=O)NCc2ccccc2)CCN(Cc2ccccc2)CC1
5.09	C=CCOC(=O)N1CCC(C(=O)NCc2ccccc2)(N(Cc2ccccc2)C(=O)[C@H](Cc2ccccc2)NC(=O)OC(C)(C)C)CC1
